ChEMBL document CHEMBL3232885, “Synthesis, characterization and pharmacological screening of some novel 5-imidazopyrazole incorporated polyhydroquinoline derivatives” (Eur J Med Chem, 2014)
≈ marks a conversion by molar mass, not a printed value.

Columns and labels:
Bacillus subtilis = experiment: Antibacterial activity against Bacillus subtilis MTCC 441 assessed as growth inhibition after 24 to 48 hrs by broth microdilution method; assay type: functional
Method in brief: (§1)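 Bacteria were grown in Mueller-Hinton broth with inoculum adjusted to 10⁸ CFU mL⁻¹ by turbidity. Compounds were serially diluted in 2% aqueous DMSO and incubated at 37 °C overnight. Growth was checked by subculture at 24 and 48 h. MIC was taken as the highest dilution with no turbidity after spot subculture.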

Clostridium tetani = experiment: Antibacterial activity against Clostridium tetani MTCC 449 assessed as growth inhibition after 24 to 48 hrs by broth microdilution method; assay type: functional
Salmonella typhi = experiment: Antibacterial activity against Salmonella typhi MTCC 98 assessed as growth inhibition after 24 to 48 hrs by broth microdilution method; assay type: functional, Salmonella enterica subsp. enterica serovar Typhi; conditions: Salmonella enterica
Streptococcus pneumoniae = experiment: Antibacterial activity against Streptococcus pneumoniae MTCC 1936 assessed as growth inhibition after 24 to 48 hrs by broth microdilution method; assay type: functional; method in brief: as §1
Aspergillus fumigatus = experiment: Antifungal activity against Aspergillus fumigatus MTCC 3008 assessed as growth inhibition after 24 to 48 hrs by broth microdilution method; assay type: functional
Method in brief: (§2)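 Fungal nutrition used Sabouraud Dextrose broth with inoculum at 10⁸ CFU mL⁻¹ by turbidity. Serial compound dilutions were made in 2% DMSO in water. Growth was noted on subculture after 24 and 48 h. MIC was taken as the highest dilution preventing visible turbidity after spot subculture.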

Candida albicans = experiment: Antifungal activity against Candida albicans MTCC 227 assessed as growth inhibition after 24 to 48 hrs by broth microdilution method; assay type: functional; method in brief: as §2
[1] = tested on: Mycobacterium tuberculosis; experiment: Antitubercular activity against Mycobacterium tuberculosis H37Rv assessed as inhibition of colony formation at 250 ug/mL after 2 to 4 weeks by Lowensteine-Jensen method relative to control; assay type: functional
Vibrio cholerae = experiment: Antibacterial activity against Vibrio cholerae MTCC 3906 assessed as growth inhibition after 24 to 48 hrs by broth microdilution method; assay type: functional
Plasmodium falciparum = experiment: Antimalarial activity against chloroquine/quinine sensitive Plasmodium falciparum assessed as parasite growth inhibition after 48 hrs; assay type: functional, organism-based
[2] = tested on: Mycobacterium tuberculosis; experiment: Antitubercular activity against Mycobacterium tuberculosis H37Rv assessed as inhibition of colony formation at 100 ug/mL after 2 to 4 weeks by Lowensteine-Jensen method relative to control; assay type: functional
Escherichia coli = experiment: Antibacterial activity against Escherichia coli MTCC 443 assessed as growth inhibition after 24 to 48 hrs by broth microdilution method; assay type: functional; method in brief: as §1

| Compound | MIC (Bacillus subtilis) [µg/mL] | MIC (Clostridium tetani) [µg/mL] | MIC (Salmonella typhi) [µg/mL] | MIC (Streptococcus pneumoniae) [µg/mL] | MIC (Aspergillus fumigatus) [µg/mL] | MIC (Candida albicans) [µg/mL] | inhibition at 250 µg/mL [1] [%] | MIC (Vibrio cholerae) [µg/mL] | IC50 (Plasmodium falciparum) [µg/mL] | inhibition at 100 µg/mL [2] [%] | MIC (Escherichia coli) [µg/mL] |
| --- | --- | --- | --- | --- | --- | --- | --- | --- | --- | --- | --- |
| Cc1nn(-c2ccccc2)c(-n2ccnc2)c1C1C(C#N)=C(N)N(c2ccccc2)C2=C1C(=O)CC(C)(C)C2 (centres undefined) | 250 (≈ 485 µM) | 500 (≈ 970 µM) | 125 (≈ 242 µM) | 500 (≈ 970 µM) | 500 (≈ 970 µM) | 1000 (≈ 1940 µM) | 33 | 100 (≈ 194 µM) | 1.08 (≈ 2.1 µM) | 28 | 100 (≈ 194 µM) |
| CCOC(=O)C1=C(N)N(c2ccccc2)C2=C(C(=O)CC(C)(C)C2)C1c1c(C)nn(-c2ccccc2)c1-n1ccnc1 (centres undefined) | 250 (≈ 444 µM) | 200 (≈ 355 µM) | 200 (≈ 355 µM) | 500 (≈ 889 µM) | 500 (≈ 889 µM) | 250 (≈ 444 µM) | 45 | 125 (≈ 222 µM) | 1.47 (≈ 2.61 µM) | 37 | 250 (≈ 444 µM) |
| Cc1nn(-c2ccccc2)c(-n2ccnc2)c1C1C(C#N)=C(N)N(c2cccc(O)c2)C2=C1C(=O)CC(C)(C)C2 (centres undefined) | 500 (≈ 941 µM) | 200 (≈ 376 µM) | 250 (≈ 470 µM) | 200 (≈ 376 µM) | 500 (≈ 941 µM) | 1000 (≈ 1880 µM) | 38 | 62.5 (≈ 118 µM) | 0.034 (≈ 0.064 µM) | 34 | 200 (≈ 376 µM) |
| Cc1nn(-c2ccccc2)c(-n2ccnc2)c1C1C(C#N)=C(N)N(c2ccccc2O)C2=C1C(=O)CC(C)(C)C2 (centres undefined) | 100 (≈ 188 µM) | 200 (≈ 376 µM) | 250 (≈ 470 µM) | 125 (≈ 235 µM) | 500 (≈ 941 µM) | 1000 (≈ 1880 µM) | 45 | 125 (≈ 235 µM) | 0.71 (≈ 1.34 µM) | 38 | 250 (≈ 470 µM) |
| Cc1nn(-c2ccccc2)c(-n2ccnc2)c1C1C(C(N)=O)=C(N)N(c2ccc(Cl)cc2)C2=C1C(=O)CC(C)(C)C2 (centres undefined) | 200 (≈ 352 µM) | 200 (≈ 352 µM) | 250 (≈ 440 µM) | 200 (≈ 352 µM) | 1000 (≈ 1760 µM) | 250 (≈ 440 µM) | 75 | 500 (≈ 880 µM) | 0.059 (≈ 0.104 µM) | 66 | 250 (≈ 440 µM) |
| CCOC(=O)C1=C(N)N(c2cccc(O)c2)C2=C(C(=O)CC(C)(C)C2)C1c1c(C)nn(-c2ccccc2)c1-n1ccnc1 (centres undefined) | 500 (≈ 864 µM) | 250 (≈ 432 µM) | 200 (≈ 346 µM) | 200 (≈ 346 µM) | 1000 (≈ 1730 µM) | 250 (≈ 432 µM) | 12 | 125 (≈ 216 µM) | 0.072 (≈ 0.124 µM) | 9 | 200 (≈ 346 µM) |
| NYSTATIN | – | – | – | – | 500 | 100 | – | – | – | – | – |
| CCn1cc(C(=O)O)c(=O)c2cc(F)c(N3CCNCC3)cc21 [NORFLOXACIN] | 25 (≈ 78.3 µM) | 25 (≈ 78.3 µM) | 50 (≈ 157 µM) | 250 (≈ 783 µM) | – | – | – | 50 (≈ 157 µM) | – | – | 50 (≈ 157 µM) |
| Cc1nn(-c2ccccc2)c(-n2ccnc2)c1C1C(C(N)=O)=C(N)N(c2ccc(O)cc2)C2=C1C(=O)CCC2 (centres undefined) | 200 (≈ 383 µM) | 200 (≈ 383 µM) | 100 (≈ 192 µM) | 250 (≈ 479 µM) | 1000 (≈ 1920 µM) | 1000 (≈ 1920 µM) | 67 | 500 (≈ 959 µM) | 0.033 (≈ 0.0633 µM) | 60 | 200 (≈ 383 µM) |
| CCOC(=O)C1=C(N)N(c2ccc(O)cc2)C2=C(C(=O)CC(C)(C)C2)C1c1c(C)nn(-c2ccccc2)c1-n1ccnc1 (centres undefined) | 62.5 (≈ 108 µM) | 200 (≈ 346 µM) | 200 (≈ 346 µM) | 250 (≈ 432 µM) | > 1000 | 500 (≈ 864 µM) | 20 | 200 (≈ 346 µM) | 0.096 (≈ 0.166 µM) | 12 | 200 (≈ 346 µM) |
| CCOC(=O)C1=C(N)N(c2ccc(Cl)cc2)C2=C(C(=O)CC(C)(C)C2)C1c1c(C)nn(-c2ccccc2)c1-n1ccnc1 (centres undefined) | 100 (≈ 167 µM) | 125 (≈ 209 µM) | 100 (≈ 167 µM) | 125 (≈ 209 µM) | 500 (≈ 837 µM) | > 1000 | 63 | 200 (≈ 335 µM) | 0.057 (≈ 0.0955 µM) | 58 | 100 (≈ 167 µM) |
| C=C[C@H]1CN2CC[C@H]1C[C@H]2[C@H](O)c1ccnc2ccc(OC)cc12 [QUININE] | – | – | – | – | – | – | – | – | 0.268 (≈ 0.826 µM) | – | – |
| CCOC(=O)C1=C(N)N(c2ccc(OC)cc2)C2=C(C(=O)CC(C)(C)C2)C1c1c(C)nn(-c2ccccc2)c1-n1ccnc1 (centres undefined) | 125 (≈ 211 µM) | 250 (≈ 422 µM) | 200 (≈ 337 µM) | 100 (≈ 169 µM) | 1000 (≈ 1690 µM) | 1000 (≈ 1690 µM) | 25 | 250 (≈ 422 µM) | 1.49 (≈ 2.51 µM) | 20 | 100 (≈ 169 µM) |
